Data set [1] can be described thus: Cytotoxicity against in Balb/c mouse T cells at 10^-6 M after 48 hrs by MTT assay. The conditions noted are these: t-cell, 1 µM. The class given is cell-based. In outline: (§1)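 Spleens taken aseptically from Balb/c mice (18–22 g). Single-cell suspension made in incomplete RPMI, RBCs lysed with Tris-ammonium chloride, cells washed, resuspended in complete RPMI and checked for viability by trypan blue. Cells seeded at 1 × 10⁶ cells/mL. Compounds in DMSO tested at 1×10⁻⁴, 1×10⁻⁵ and 1×10⁻⁶ M, 48 h, 37 °C, 5% CO₂.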

Data set [2] can be described thus: Cytotoxicity against in Balb/c mouse B cells at 10^-4 M after 48 hrs by MTT assay. The class given is cell-based. The conditions noted are these: 100 µM. In outline: as §1
On the technique in general: Tetrazolium assays rely on reduction of a dye to a coloured formazan, in cell work by metabolically active cells.

Data set [3] can be described thus: Immunostimulant activity in Balb/c mouse T cells assessed as inhibition of concanavalin A-induced cell proliferation at 10^-4 M after 48 hrs by MTT assay. The class given is functional. The conditions noted are these: Mus musculus, Balb/c, T-cell, 48 h. Put shortly: as §1
Data set [4] can be described thus: Cytotoxicity against in Balb/c mouse T cells at 10^-5 M after 48 hrs by MTT assay. The conditions noted are these: t-cell, 10 µM. It counts as cell-based. Put shortly: as §1
Data set [5] in a line: Immunosuppressive activity in Balb/c mouse B cells assessed as inhibition of LPS-induced cell proliferation at 10^-4 M after 48 hrs by MTT assay. The class given is functional. In outline: as §1
Data set [6] in a line: Immunosuppressive activity in Balb/c mouse B cells assessed as inhibition of LPS-induced cell proliferation at 10^-5 M after 48 hrs by MTT assay. It counts as functional. Put shortly: as §1
Data set [7] in a line: Cytotoxicity against in Balb/c mouse B cells at 10^-5 M after 48 hrs by MTT assay. It counts as cell-based. Conditions: 10 µM. In outline: as §1
Data set [8] can be described thus: Immunostimulant activity in Balb/c mouse T cells assessed as inhibition of concanavalin A-induced cell proliferation at 10^-5 M after 48 hrs by MTT assay. It counts as functional. In outline: as §1
Data set [9] is described as follows: Immunostimulant activity in Balb/c mouse T cells assessed as inhibition of concanavalin A-induced cell proliferation at 10^-6 M after 48 hrs by MTT assay. It counts as functional. In outline:
as §1

Data set [10] can be described thus: Cytotoxicity against in Balb/c mouse B cells at 10^-6 M after 48 hrs by MTT assay. Conditions: 1 µM. The class given is cell-based. Put shortly: as §1
Data set [11] in a line: Immunosuppressive activity in Balb/c mouse B cells assessed as inhibition of LPS-induced cell proliferation at 10^-6 M after 48 hrs by MTT assay. The class given is functional. In outline:
as §1

Another data set deals with B. Put plainly: Immunosuppressive activity in Balb/c mouse B cells assessed as inhibition of LPS-induced cell proliferation after 48 hrs by MTT assay. The class given is functional, cell-based. In outline:
as §1

Data set [12] can be described thus: Cytotoxicity against in Balb/c mouse T cells at 10^-4 M after 48 hrs by MTT assay. It counts as cell-based. Conditions: t-cell, 100 µM. In outline:
as §1

The nature of data set [13]: Immunostimulant activity in Balb/c mouse B cells assessed as inhibition of LPS-induced cell proliferation at 10^-5 M after 48 hrs by MTT assay. The class given is functional. Put shortly:
as §1

The nature of data set [14]: Immunosuppressive activity in Balb/c mouse T cells assessed as inhibition of concanavalin A-induced cell proliferation at 10^-5 M after 48 hrs by MTT assay. The class given is functional. In outline: as §1
Data set [15] is described as follows: Immunosuppressive activity in Balb/c mouse T cells assessed as inhibition of concanavalin A-induced cell proliferation at 10^-6 M after 48 hrs by MTT assay. It counts as functional. Conditions: Mus musculus, Balb/c, T-cell, 48 h. In outline:
as §1

The nature of data set [16]: Immunostimulant activity in Balb/c mouse B cells assessed as inhibition of LPS-induced cell proliferation at 10^-4 M after 48 hrs by MTT assay. It counts as functional. In outline:
as §1

The nature of data set [17]: Immunostimulant activity in Balb/c mouse B cells assessed as inhibition of LPS-induced cell proliferation at 10^-6 M after 48 hrs by MTT assay. The class given is functional. In outline:
as §1

The next data set has as its system Plasmodium falciparum. Put plainly: Antimalarial activity against chloroquine-resistant Plasmodium falciparum Smith. Conditions: read-out: ED50 (the source's name). The class given is functional.
A short description of data set [18]: Immunosuppressive activity in Balb/c mouse T cells assessed as inhibition of concanavalin A-induced cell proliferation at 10^-4 M after 48 hrs by MTT assay. It counts as functional. In outline:
as §1

Among the data in ChEMBL document CHEMBL2311361, “Diminutive effect on T and B-cell proliferation of non-cytotoxic α-santonin derived 1,2,3-triazoles: a report” (Eur J Med Chem, 2013) are Activity, inhibition and EC50 values, retold here.

≈ marks a conversion by molar mass, not a printed value.

The term inhibition denotes the change of the read-out against control, counted positive when it falls. For `CC(=O)Oc1cc(C)c2c(c1C)[C@@H]1OC(=O)[C@@H](C)[C@@H]1CC2`, the Activity result in [1], in data set [2], in [4], in data set [7], in [10] and in [12] was “Non-toxic” each time. In addition, the inhibition at 100 µM in data set [3] was 47.6%; in data set [5] it was -36.8%. Moreover, the values for the inhibition at 10 µM in [6] and in data set [8] were 25.6% and 26.8%, respectively. Also, the inhibition at 1 µM in data set [9] was 18.3%; in [11] it was 23.9%. The inhibition result with B is “Dose-dependent effect”.

In the case of `CCCOc1ccc(-n2nncc2COc2cc(C)c3c(c2C)[C@@H]2OC(=O)[C@@H](C)[C@@H]2CC3)cc1Cl`, the inhibition at 10 µM in data set [13] was 12.8%; in data set [14], 27.1%. Also, the Activity entry in data set [1], in data set [2], in data set [4], in [7], in [10] and in data set [12] was “Non-toxic” each time. For the same compound, the inhibition at 100 µM in data set [3] came to 7.14%; in data set [16], 21.4%. Further, the inhibition at 1 µM in [15] came out at 7.14%; in data set [17] it was 41.4%.

As for `Cc1cc(OCc2cnnn2-c2ccc(F)cc2)c(C)c2c1CC[C@H]1[C@H](C)C(=O)O[C@@H]21`, the values for the inhibition at 10 µM in [13] and in data set [8] were 10% and 44.3%, respectively. Moreover, the Activity entry in [1], in data set [2], in data set [4], in data set [7], in [10] and in data set [12] was “Non-toxic” in each case. Further, the inhibition at 100 µM worked out at 70% in data set [3] and 2.85% in data set [5]. Moreover, the inhibition at 1 µM in data set [9] is 12.8%; in data set [17], 11.4%.

`CC1=CC2C[C@]3(C)CC[C@H]4[C@H](C)C(=O)O[C@@H]4C13OO2` (stereo partly drawn): the EC50 in the data set with Plasmodium falciparum is 0.729 µg/mL (≈ 2.76 µM).

On to `COc1c(Br)cc(C)cc1-n1nncc1COc1cc(C)c2c(c1C)[C@@H]1OC(=O)[C@@H](C)[C@@H]1CC2`, for which the inhibition at 10 µM in [13] came to 28.6%; in [8], 7.14%. Also, the Activity result in data set [1], in data set [2], in data set [4], in data set [7], in [10] and in data set [12] was “Non-toxic” each time. Further, the inhibition at 100 µM was found to be 5.71% in data set [3] and 15.7% in [16]. The inhibition at 1 µM in data set [9] was 5.71%; in [17], 27.1%.

As for `Cc1cc(OCc2cnnn2-c2cccc([N+](=O)[O-])c2)c(C)c2c1CC[C@H]1[C@H](C)C(=O)O[C@@H]21`, the inhibition at 10 µM in data set [13] worked out at 0.85%; in data set [14] it was 93.9%. Further, the Activity entry in data set [1] is reported as “Non-toxic”; in [2], “Toxic”; in [4] it was “Toxic”; in [7] it was “Toxic”; in [10], “Non-toxic”; in [12] it was “Toxic”. In addition, the results for the inhibition at 1 µM in data set [15] and in data set [11] were 93.9% and 24.8%, respectively. The values for the inhibition at 100 µM in data set [16] and in [18] were 36.8% and 95.1%, respectively.

Consider `Cc1cc(OCc2cnnn2-c2ccccc2)c(C)c2c1CC[C@H]1[C@H](C)C(=O)O[C@@H]21`, for which the inhibition at 10 µM in data set [13] was determined as 8.57%. Further, the Activity result is on record as “Non-toxic” in data set [1]; “Toxic” in [2]; “Toxic” in data set [4]; “Toxic” in data set [7]; “Non-toxic” in [10]; “Toxic” in data set [12]. Moreover, the inhibition at 100 µM in [3] is 97.1%; in data set [16], 1.42%. Also, the inhibition at 1 µM came to 21.4% in data set [15] and 30% in [17].
